Test results as given in ChEMBL document CHEMBL6078622, “Enhancing outer membrane permeability of tetracycline antibiotics in P. aeruginosa using TOB-CIP conjugates” (RSC Med Chem, 2024).
Calls of active or inactive are those of the source. The rule behind the calls is not given here.

Tests used:
Escherichia coli = experiment: Antibacterial activity against Escherichia coli ATCC 25922 assessed as inhibition of visible bacterial growth by CLSI based broth-microdilution method; type: functional
Pseudomonas aeruginosa [1] = experiment: Antibacterial activity against Pseudomonas aeruginosa PA264 assessed as inhibition of visible bacterial growth by CLSI based broth-microdilution method; type: functional
Pseudomonas aeruginosa [2] = experiment: Antibacterial activity against Pseudomonas aeruginosa PA095 assessed as inhibition of visible bacterial growth by CLSI based broth-microdilution method; type: functional
Pseudomonas aeruginosa [3] = experiment: Synergistic antibacterial activity against Pseudomonas aeruginosa PA259 in presence of doxycycline by checkerboard assay; type: functional
Pseudomonas aeruginosa [4] = experiment: Synergistic antibacterial activity against Pseudomonas aeruginosa PA259 in presence of eravacycline by checkerboard assay; type: functional
Pseudomonas aeruginosa [5] = experiment: Synergistic antibacterial activity against Pseudomonas aeruginosa PA262 in presence of eravacycline by checkerboard assay; type: functional
Pseudomonas aeruginosa [6] = experiment: Synergistic antibacterial activity against Pseudomonas aeruginosa PA100036 in presence of tigecycline by checkerboard assay; type: functional
Pseudomonas aeruginosa [7] = experiment: Synergistic antibacterial activity against Pseudomonas aeruginosa PA095 in presence of minocycline by checkerboard assay; type: functional
Pseudomonas aeruginosa [8] = experiment: Synergistic antibacterial activity against Pseudomonas aeruginosa PA095 in presence of tigecycline by checkerboard assay; type: functional
Pseudomonas aeruginosa [9] = experiment: Antibacterial activity against Pseudomonas aeruginosa PA259 assessed as tigecycline MIC by CLSI based broth-microdilution method; type: functional
Pseudomonas aeruginosa [10] = experiment: Antibacterial activity against Pseudomonas aeruginosa PA262 assessed as doxycycline MIC by CLSI based broth-microdilution method; type: functional
Pseudomonas aeruginosa [11] = experiment: Antibacterial activity against Pseudomonas aeruginosa PA264 assessed as minocycline MIC by CLSI based broth-microdilution method; type: functional
Pseudomonas aeruginosa [12] = experiment: Antibacterial activity against Pseudomonas aeruginosa PA264 assessed as doxycycline MIC by CLSI based broth-microdilution method; type: functional
Pseudomonas aeruginosa [13] = experiment: Antibacterial activity against Pseudomonas aeruginosa PA100036 assessed as minocycline MIC by CLSI based broth-microdilution method; type: functional
Pseudomonas aeruginosa [14] = experiment: Antibacterial activity against Pseudomonas aeruginosa PA100036 assessed as eravacycline MIC by CLSI based broth-microdilution method; type: functional
Pseudomonas aeruginosa [15] = experiment: Antibacterial activity against Pseudomonas aeruginosa PA101243 assessed as doxycycline MIC by CLSI based broth-microdilution method; type: functional
Pseudomonas aeruginosa [16] = experiment: Antibacterial activity against Pseudomonas aeruginosa PA200 assessed as doxycycline MIC by CLSI based broth-microdilution method; type: functional
Pseudomonas aeruginosa [17] = experiment: Antibacterial activity against Pseudomonas aeruginosa PA200 assessed as eravacycline MIC by CLSI based broth-microdilution method; type: functional
Pseudomonas aeruginosa [18] = experiment: Synergistic antibacterial activity against Pseudomonas aeruginosa PA259 assessed as fractional inhibitory concentration index in presence of tigecycline by checkerboard assay; type: functional
Pseudomonas aeruginosa [19] = experiment: Synergistic antibacterial activity against Pseudomonas aeruginosa PA259 assessed as fractional inhibitory concentration index in presence of eravacycline by checkerboard assay; type: functional
Pseudomonas aeruginosa [20] = experiment: Synergistic antibacterial activity against Pseudomonas aeruginosa PA262 assessed as fractional inhibitory concentration index in presence of minocycline by checkerboard assay; type: functional
Pseudomonas aeruginosa [21] = experiment: Synergistic antibacterial activity against Pseudomonas aeruginosa PA262 assessed as fractional inhibitory concentration index in presence of tigecycline by checkerboard assay; type: functional
Pseudomonas aeruginosa [22] = experiment: Synergistic antibacterial activity against Pseudomonas aeruginosa PA264 assessed as fractional inhibitory concentration index in presence of minocycline by checkerboard assay; type: functional
Pseudomonas aeruginosa [23] = experiment: Synergistic antibacterial activity against Pseudomonas aeruginosa PA264 assessed as fractional inhibitory concentration index in presence of doxycycline by checkerboard assay; type: functional
Pseudomonas aeruginosa [24] = experiment: Synergistic antibacterial activity against Pseudomonas aeruginosa PA100036 assessed as fractional inhibitory concentration index in presence of minocycline by checkerboard assay; type: functional
Pseudomonas aeruginosa [25] = experiment: Synergistic antibacterial activity against Pseudomonas aeruginosa PA100036 assessed as fractional inhibitory concentration index in presence of doxycycline by checkerboard assay; type: functional
Pseudomonas aeruginosa [26] = experiment: Synergistic antibacterial activity against Pseudomonas aeruginosa PA114228 assessed as fractional inhibitory concentration index in presence of minocycline by checkerboard assay; type: functional
Pseudomonas aeruginosa [27] = experiment: Synergistic antibacterial activity against Pseudomonas aeruginosa PA101243 assessed as fractional inhibitory concentration index in presence of tigecycline by checkerboard assay; type: functional
Pseudomonas aeruginosa [28] = experiment: Synergistic antibacterial activity against Pseudomonas aeruginosa PA095 assessed as fractional inhibitory concentration index in presence of doxycycline by checkerboard assay; type: functional
Pseudomonas aeruginosa [29] = experiment: Synergistic antibacterial activity against Pseudomonas aeruginosa PA200 assessed as fractional inhibitory concentration index in presence of minocycline by checkerboard assay; type: functional
Pseudomonas aeruginosa [30] = experiment: Synergistic antibacterial activity against Pseudomonas aeruginosa PA200 assessed as fractional inhibitory concentration index in presence of doxycycline by checkerboard assay; type: functional
Pseudomonas aeruginosa [31] = experiment: Synergistic antibacterial activity against Pseudomonas aeruginosa PA259 assessed as fold change in minocycline MIC by CLSI based broth-microdilution method relative to minocycline alone; type: functional
Pseudomonas aeruginosa [32] = experiment: Synergistic antibacterial activity against Pseudomonas aeruginosa PA264 assessed as fold change in doxycycline MIC by CLSI based broth-microdilution method relative to doxycycline alone; type: functional
Pseudomonas aeruginosa [33] = experiment: Synergistic antibacterial activity against Pseudomonas aeruginosa PA264 assessed as fold change in tigecycline MIC by CLSI based broth-microdilution method relative to tigecycline alone; type: functional
Pseudomonas aeruginosa [34] = experiment: Synergistic antibacterial activity against Pseudomonas aeruginosa PA114228 assessed as fold change in minocycline MIC by CLSI based broth-microdilution method relative to minocycline alone; type: functional
Pseudomonas aeruginosa [35] = experiment: Synergistic antibacterial activity against Pseudomonas aeruginosa PA101243 assessed as fold change in eravacycline MIC by CLSI based broth-microdilution method relative to eravacycline alone; type: functional
Pseudomonas aeruginosa [36] = experiment: Synergistic antibacterial activity against Pseudomonas aeruginosa PA095 assessed as fold change in tigecycline MIC by CLSI based broth-microdilution method relative to tigecycline alone; type: functional
Pseudomonas aeruginosa [37] = experiment: Synergistic antibacterial activity against Pseudomonas aeruginosa PA200 assessed as fold change in minocycline MIC by CLSI based broth-microdilution method relative to minocycline alone; type: functional
Pseudomonas aeruginosa [38] = experiment: Synergistic antibacterial activity against Pseudomonas aeruginosa PA200 assessed as fold change in eravacycline MIC by CLSI based broth-microdilution method relative to eravacycline alone; type: functional
Escherichia [39] = experiment: Synergistic antibacterial activity against Escherichia 94474 assessed as fold change in minocycline MIC by CLSI based broth-microdilution method relative to minocycline alone; type: functional
How it was run: (§1)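 Checkerboard combination assay against E. coli EC107115 (MDR) and EC94474 (colistin-resistant), run in biological duplicates; the fold change is the tetracycline MIC in combination relative to its MIC alone.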

Escherichia [40] = experiment: Synergistic antibacterial activity against Escherichia 107115 assessed as fold change in minocycline MIC by CLSI based broth-microdilution method relative to minocycline alone; type: functional; how it was run: as §1
Pseudomonas aeruginosa [41] = experiment: Antibacterial activity against Pseudomonas aeruginosa PAO1 assessed as inhibition of bacterial growth by measuring fold change in MIC in presence of 50 % fetal bovine serum by CLSI protocol based assay; type: functional
HEK293 = experiment: Cytotoxicity against HEK293 cells assessed as reduction in cell viability at 7 uM; type: toxicity, cell-based; settings: human, hek293, 7 µM
HepG2 = experiment: Cytotoxicity against human HepG2 cells assessed as reduction in cell viability at 400 uM; type: functional, cell-based

- MIC (Escherichia coli): > 128 µg/mL
- MIC (Pseudomonas aeruginosa [1]): > 128 µg/mL
- MIC (Pseudomonas aeruginosa [2]): 8 µg/mL
- MIC (Pseudomonas aeruginosa [3]): 8 µg/mL
- MIC (Pseudomonas aeruginosa [4]): 8 µg/mL
- MIC (Pseudomonas aeruginosa [5]): 8 µg/mL
- MIC (Pseudomonas aeruginosa [6]): 8 µg/mL
- MIC (Pseudomonas aeruginosa [7]): 2 µg/mL
- MIC (Pseudomonas aeruginosa [8]): 2 µg/mL
- MIC (Pseudomonas aeruginosa [9]): 0.5 µg/mL
- MIC (Pseudomonas aeruginosa [10]): 8 µg/mL
- MIC (Pseudomonas aeruginosa [11]): 0.5 µg/mL
- MIC (Pseudomonas aeruginosa [12]): 0.5 µg/mL
- MIC (Pseudomonas aeruginosa [13]): 0.25 µg/mL
- MIC (Pseudomonas aeruginosa [14]): 0.125 µg/mL
- MIC (Pseudomonas aeruginosa [15]): 1 µg/mL
- MIC (Pseudomonas aeruginosa [16]): 2 µg/mL
- MIC (Pseudomonas aeruginosa [17]): 0.031 µg/mL
SMILES: Cl.Cl.Cl.Cl.Cl.Cl.NC[C@H]1O[C@H](O[C@H]2[C@H](OCCCCCCCCCCCCNC(=O)c3cn(C4CC4)c4cc(N5CCNCC5)c(F)cc4c3=O)[C@@H](O[C@H]3O[C@H](CO)[C@@H](O)[C@H](N)[C@H]3O)[C@H](N)C[C@@H]2N)[C@H](N)C[C@@H]1O
- fractional inhibitory concentration index (FICI) (Pseudomonas aeruginosa [18]): 0.002
- fractional inhibitory concentration index (FICI) (Pseudomonas aeruginosa [19]): 0.008
- fractional inhibitory concentration index (FICI) (Pseudomonas aeruginosa [20]): 0.008
- fractional inhibitory concentration index (FICI) (Pseudomonas aeruginosa [21]): 0.008
- fractional inhibitory concentration index (FICI) (Pseudomonas aeruginosa [22]): 0.031
- fractional inhibitory concentration index (FICI) (Pseudomonas aeruginosa [23]): 0.015
- fractional inhibitory concentration index (FICI) (Pseudomonas aeruginosa [24]): 0.015
- fractional inhibitory concentration index (FICI) (Pseudomonas aeruginosa [25]): 0.004
- fractional inhibitory concentration index (FICI) (Pseudomonas aeruginosa [26]): 0.008
- fractional inhibitory concentration index (FICI) (Pseudomonas aeruginosa [27]): 0.125
- fractional inhibitory concentration index (FICI) (Pseudomonas aeruginosa [28]): 0.25
- fractional inhibitory concentration index (FICI) (Pseudomonas aeruginosa [29]): 0.312
- fractional inhibitory concentration index (FICI) (Pseudomonas aeruginosa [30]): 0.257
- fold change (FC) (Pseudomonas aeruginosa [31]): 512
- fold change (FC) (Pseudomonas aeruginosa [32]): 16
- fold change (FC) (Pseudomonas aeruginosa [33]): 32
- fold change (FC) (Pseudomonas aeruginosa [34]): 512
- fold change (FC) (Pseudomonas aeruginosa [35]): 4
- fold change (FC) (Pseudomonas aeruginosa [36]): 2
- fold change (FC) (Pseudomonas aeruginosa [37]): 64
- fold change (FC) (Pseudomonas aeruginosa [38]): 128
- fold change (FC) (Escherichia [39]): 8
- fold change (FC) (Escherichia [40]): 32
- fold change (FC) (Pseudomonas aeruginosa [41]): 1
- Activity (HEK293): Non-toxic
- Activity (HepG2): Active
